Results: ChEMBL document CHEMBL3779800 (ACS Med Chem Lett, 2016)
pKi: −log10 of the molar value.

Experiments:
[1] = molecular target: T1, Amine oxidase [flavin-containing] A (Homo sapiens, UniProt P21397); test: Reversible inhibition of recombinant human MAO-A using p-tyramine as substrate incubated for 1 hr by centrifugation ultra filtration method
T1 sequence (P21397 whole entry): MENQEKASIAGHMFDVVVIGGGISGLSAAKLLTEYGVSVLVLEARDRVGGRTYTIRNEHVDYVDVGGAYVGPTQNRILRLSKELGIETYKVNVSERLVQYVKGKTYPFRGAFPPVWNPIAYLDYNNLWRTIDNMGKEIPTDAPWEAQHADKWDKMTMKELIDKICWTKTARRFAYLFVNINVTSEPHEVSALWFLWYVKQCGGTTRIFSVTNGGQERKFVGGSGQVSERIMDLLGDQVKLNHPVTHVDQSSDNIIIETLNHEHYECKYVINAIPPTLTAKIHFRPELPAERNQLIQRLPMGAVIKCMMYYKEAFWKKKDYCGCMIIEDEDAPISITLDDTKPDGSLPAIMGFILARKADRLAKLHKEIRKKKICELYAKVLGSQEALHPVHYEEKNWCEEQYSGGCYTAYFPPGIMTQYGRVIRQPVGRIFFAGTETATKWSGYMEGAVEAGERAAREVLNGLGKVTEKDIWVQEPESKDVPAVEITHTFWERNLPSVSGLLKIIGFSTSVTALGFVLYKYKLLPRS

[2] = molecular target: T1, Amine oxidase [flavin-containing] A; test: Competitive inhibition of recombinant human MAO-A using p-tyramine as substrate preincubated for 15 mins followed by substrate addition by Lineweaver-Burk plot analysis
[3] = molecular target: T2, Amine oxidase [flavin-containing] B (Homo sapiens, UniProt P27338); test: Inhibition of recombinant human MAO-B using p-tyramine as substrate assessed as H2O2 production preincubated for 15 mins followed by substrate addition measured for 15 mins by amplex red assay
T2 sequence (P27338 whole entry): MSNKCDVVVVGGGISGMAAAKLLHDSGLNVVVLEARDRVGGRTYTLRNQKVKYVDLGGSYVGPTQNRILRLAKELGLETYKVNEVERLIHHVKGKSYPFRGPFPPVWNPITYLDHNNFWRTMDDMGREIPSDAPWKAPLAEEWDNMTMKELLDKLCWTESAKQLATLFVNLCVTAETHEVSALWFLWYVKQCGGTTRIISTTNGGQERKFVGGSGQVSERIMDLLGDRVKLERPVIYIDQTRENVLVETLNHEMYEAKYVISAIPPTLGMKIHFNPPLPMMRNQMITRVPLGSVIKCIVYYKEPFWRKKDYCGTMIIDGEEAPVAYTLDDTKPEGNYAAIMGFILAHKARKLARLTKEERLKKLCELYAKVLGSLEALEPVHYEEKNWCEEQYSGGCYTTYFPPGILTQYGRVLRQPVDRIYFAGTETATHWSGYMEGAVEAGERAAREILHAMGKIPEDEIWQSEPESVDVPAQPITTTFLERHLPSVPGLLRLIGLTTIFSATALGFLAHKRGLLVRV

[4] = molecular target: T1, Amine oxidase [flavin-containing] A; test: Inhibition of recombinant human MAO-A using p-tyramine as substrate assessed as H2O2 production preincubated for 15 mins followed by substrate addition measured for 15 mins by amplex red assay
Method in brief: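 H2O2 formed from p-tyramine, a substrate shared by hMAO-A and hMAO-B, was measured with an Amplex Red MAO kit. Compounds were checked for direct reaction with the Amplex Red reagent. They were also checked for resorufin quenching by combining the highest compound concentration with various resorufin concentrations. Protein was determined by Bradford with BSA standard. Values are mean ± SEM of three independent experiments.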

[5] = species on record: Homo sapiens; test: Selectivity index, ratio of Ki for recombinant human MAO-A to Ki for recombinant human MAO-B
Method in brief: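 SI is Ki(MAO-A)/Ki(MAO-B). Each Ki comes from the Amplex Red H2O2 assay with p-tyramine substrate and is the mean ± SEM of three independent experiments. Racemates were tested. A lower SI indicates MAO-A preference and a higher SI indicates MAO-B preference.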

[6] = molecular target: T1, Amine oxidase [flavin-containing] A; test: Suicide inhibition of recombinant human MAO-A using p-tyramine as substrate preincubated for 15 mins followed by substrate addition by Lineweaver-Burk plot analysis
[7] = molecular target: T1, Amine oxidase [flavin-containing] A; test: Irreversible inhibition of recombinant human MAO-A using p-tyramine as substrate incubated for 1 hr by centrifugation ultra filtration method
Method in brief: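 Reversibility of hMAO-A inhibition assessed by a centrifugation-ultrafiltration method. Enzyme activity was read as H2O2 production from p-tyramine using Amplex Red fluorescence. Compounds were checked for direct reaction with Amplex Red and for resorufin quenching, tested at their maximum concentration against various resorufin concentrations. Racemic compounds were used.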

Structure (SMILES) | inhibition (INH) [1] | inhibition (INH) [2] | pKi [3] | pKi [4] | Ratio Ki [5] | inhibition (INH) [6] | inhibition (INH) [7]
CCOC(=O)N1N=C(c2ccc(O)c(OC)c2)CC1c1ccccc1 (racemic) | Active | Active | 3.70 | 6.36 | 0.002 |  | 
COc1cc(C2=NN(C(=N)N)C(c3ccccc3)C2)ccc1O (racemic) | Active | Active | 3.70 | 5.02 | 0.047 |  | 
COc1cc(C2=NN(S(=O)(=O)c3ccc(C)cc3)C(c3ccccc3)C2)ccc1O (racemic) | Active | Active | 2.23 | 7.22 | 1.02e-05 |  | 
COc1cc(C2=NNC(c3ccccc3)C2)ccc1O (racemic) | Active | Active | 6.46 | 5.30 | 14.3 |  | 
COc1cc(C2=NN(C(C)=O)C(c3ccccc3)C2)ccc1O (racemic) | Active | Active |  | 5.41 |  |  | 
COc1cc(C2=NN(C(=O)Oc3ccccc3)C(c3ccccc3)C2)ccc1O (racemic) | Active | Active | 5.40 | 6.54 | 0.073 |  | 
COc1cc(C2=NN(C(=S)Nc3ccccc3)C(c3ccccc3)C2)ccc1O (racemic) | Active | Active | 4.80 | 6.26 | 0.035 |  | 
COc1cc(C2=NN(c3ccccc3)C(c3ccccc3)C2)ccc1O (racemic) | Active | Active |  | 5.67 |  |  | 
COc1cc(C2=NN(C(=O)c3ccccc3)C(c3ccccc3)C2)ccc1O (racemic) | Active | Active | 4.39 | 5.37 | 0.104 |  | 
COc1cc(C2=NN(C(N)=S)C(c3ccccc3)C2)ccc1O (racemic) | Active | Active | 5.56 | 5.59 | 0.928 |  | 
COc1cc(/C=C/C(=O)CC(=O)/C=C/c2ccc(O)c(OC)c2)ccc1O [CURCUMIN] | Active | Active |  |  |  |  | 
O=C(NCCN1CCOCC1)c1ccc(Cl)cc1 [MOCLOBEMIDE] | Active | Active |  |  |  |  | 
C#CCN(C)[C@H](C)Cc1ccccc1 [SELEGILINE] |  |  |  |  |  | Active | Active
